Results published in ChEMBL document CHEMBL3244114, “Synthesis of 11 beta,13 beta- and 13 beta,16 beta-propano steroids: probes of hormonal activity” (J Med Chem, 1979).
The source made the active and inactive calls. No cut-off for these calls is given here.

Assays:
[1] = tested on: Oryctolagus cuniculus; assay: Antiprogestational activity in estradiol benzoate-primed rabbit at 10 to 15 mg, sc administered qd for 5 days by anti-Clauberg assay in presence of progesterone; type: functional, organism-based
How it was run: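 Immature rabbits (six) were primed with estradiol benzoate for 6 days. Each compound (10–15 mg) was then given with progesterone (0.8 mg) in sesame oil, subcutaneously, once daily for 5 days. The read-out was uterine stimulation. NICHD ran the assay.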

[2] = biological target: T1, Progesterone receptor (Oryctolagus cuniculus) (UniProt P06186); assay: Binding affinity to progesterone receptor in rabbit uterine cytosol relative to progesterone; settings: Uterus
T1 sequence (whole entry): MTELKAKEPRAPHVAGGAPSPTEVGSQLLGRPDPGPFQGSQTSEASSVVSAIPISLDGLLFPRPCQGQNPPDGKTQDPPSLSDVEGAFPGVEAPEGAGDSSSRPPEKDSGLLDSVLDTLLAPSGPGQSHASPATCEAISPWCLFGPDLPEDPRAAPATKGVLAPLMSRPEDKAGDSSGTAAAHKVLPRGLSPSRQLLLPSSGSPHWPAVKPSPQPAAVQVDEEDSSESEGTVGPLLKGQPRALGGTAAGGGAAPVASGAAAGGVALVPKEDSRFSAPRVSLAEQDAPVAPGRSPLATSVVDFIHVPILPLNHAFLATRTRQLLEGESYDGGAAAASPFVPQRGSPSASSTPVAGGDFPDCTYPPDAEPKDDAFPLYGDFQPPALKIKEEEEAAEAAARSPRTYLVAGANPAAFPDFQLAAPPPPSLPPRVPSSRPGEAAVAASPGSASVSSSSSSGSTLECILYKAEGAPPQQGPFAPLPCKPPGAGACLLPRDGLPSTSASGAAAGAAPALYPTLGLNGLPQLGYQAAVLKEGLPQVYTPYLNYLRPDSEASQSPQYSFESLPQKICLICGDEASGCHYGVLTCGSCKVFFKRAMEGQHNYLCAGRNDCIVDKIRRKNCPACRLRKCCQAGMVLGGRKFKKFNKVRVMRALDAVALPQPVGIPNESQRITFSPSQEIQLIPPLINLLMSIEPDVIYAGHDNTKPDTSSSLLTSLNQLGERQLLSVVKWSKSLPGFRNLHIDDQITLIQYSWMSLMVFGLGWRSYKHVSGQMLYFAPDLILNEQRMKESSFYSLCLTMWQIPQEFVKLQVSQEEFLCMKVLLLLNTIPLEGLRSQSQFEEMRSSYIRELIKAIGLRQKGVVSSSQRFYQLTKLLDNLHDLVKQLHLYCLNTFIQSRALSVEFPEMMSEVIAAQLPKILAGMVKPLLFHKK

[3] = species on record: Oryctolagus cuniculus; assay: Progestational activity in immature rabbit assessed as uterine stimulation by Clauberg assay; type: functional
[4] = Solubility of the compound in carbon tetrachloride; type: physicochemical

Row | Compound | Activity [1] | Activity [2] [%] | Activity [3] [%] | solubility [4]
1 | C#C[C@]1(O)CC[C@H]2[C@@H]3CCC4=CC(=O)CC[C@@H]4[C@H]3CC[C@@]21CCCO | inactive | 2 | – | –
2 | C#C[C@]1(O)CC[C@H]2[C@@H]3CCC4=CC(=O)CC[C@@H]4[C@H]3[C@@H](C)C[C@@]21C | – | 390 | – | –
3 | C#C[C@]1(O)CC[C@H]2[C@@H]3CCC4=CC(=O)CC[C@@H]4[C@H]3CC[C@@]21CCCOC(=O)CBr | inactive | 2 | – | –
4 | C#C[C@]1(O)[C@H]2CCC[C@@]13CC[C@H]1[C@@H](CCC4=CC(=O)CC[C@@H]41)[C@@H]3C2 (racemic) | inactive | 1 | – | –
5 | C#C[C@]1(O)CC[C@H]2[C@@H]3CCC4=CC(=O)CC[C@@H]4[C@H]3[C@@H](C)C[C@@]21CC (racemic) | – | 151 | – | –
6 | C#C[C@]1(O)CC[C@H]2[C@@H]3CCC4=CC(=O)CC[C@@H]4[C@H]3CC[C@@]21CCCCl | inactive | 1 | – | –
7 | C#C[C@]1(O)CC[C@H]2[C@@H]3CCC4=CC(=O)CC[C@@H]4[C@H]3CC[C@@]21CCC=O | inactive | 21 | 5 | –
8 | C#C[C@]1(O)CC[C@H]2[C@@H]3CCC4=CC(=O)CC[C@@H]4[C@H]3CC[C@@]21CCCOC(C)=O | inactive | – | – | –
9 | COc1ccc2c(c1)CCC1=C2[C@@H]2C[C@]3(CCC2O)[C@@H](OC(C)=O)CC[C@@H]13 (stereo partly drawn) | – | – | – | Insoluble
10 | C#CC1(O)CC[C@H]2[C@@H]3CCC4=CC(=O)CC[C@@H]4[C@H]3CC[C@@]21CC (mixture of isomers) | – | 206 | – | –
11 | C#C[C@]1(O)CC[C@H]2[C@@H]3CCC4=CC(=O)CC[C@@H]4[C@H]3CC[C@@]21C | – | 126 | – | –
12 | C#C[C@]1(O)CC[C@H]2[C@@H]3CCC4=CC(=O)CC[C@@H]4[C@H]3[C@H]3CCC[C@]21C3 (racemic) | – | 136 | – | –
